According to ChEMBL document CHEMBL1154897, “HPLC-based activity profiling: discovery of piperine as a positive GABA(A) receptor modulator targeting a benzodiazepine-independent binding site” (J Nat Prod, 2010):
Activity calls are given as the source filed them. The calls are words filed in the database; no cut-off is given here.

What was measured:
Oocyte [1] = experiment: Activation of rat GABA alpha-1-beta-2-gamma-2 receptor expressed in xenopus oocytes assessed as potentiation of GABA-induced chloride current at 100 uM after 90 secs by two […] electrode voltage clamp assay; format: cell-based
Procedure, shortened: (§1)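 Rat α1, β2, γ2S cRNAs (1:1:10) injected into collagenase-defolliculated Xenopus oocytes, stored at 18 °C in ND96, recorded on days 1–5. Two-microelectrode voltage clamp at −70 mV. Bath: 90 mM NaCl, 1 mM KCl, 1 mM MgCl2, 1 mM CaCl2, 5 mM HEPES, pH 7.4. Cells with maximal currents > 3 μA discarded. Solutions delivered by automated fast perfusion.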

Oocyte [2] = experiment: Activation of rat GABA alpha-1-beta-2-gamma-2 receptor expressed in xenopus oocytes assessed as potentiation of chloride current at 100 uM after 90 secs by two […] electrode voltage clamp assay; format: cell-based; procedure, shortened: as §1
Oocyte [3] = experiment: (§2) Activation of rat GABA alpha-1-beta-2-gamma-2 receptor expressed in xenopus oocytes assessed as potentiation of GABA-induced chloride current after 90 secs by two […] electrode voltage clamp assay; format: cell-based
Procedure, shortened: (§3)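 Xenopus oocytes injected with rat α1, β2, γ2S cRNAs (1:1:10), kept at 18 °C in ND96, recorded days 1–5. Two-electrode voltage clamp at −70 mV in bath containing 90 mM NaCl, 1 mM KCl, 1 mM MgCl2, 1 mM CaCl2, 5 mM HEPES, pH 7.4. Compound (1–300 μM) preapplied 90 s, then coapplied with GABA EC5–10 by fast perfusion. Values n = 3.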

[4] = as §2; format: cell-based; conditions: Oocyte; procedure, shortened: as §3
Oocyte [5] = experiment: Activation of rat GABA alpha-1-beta-2-gamma-2 receptor expressed in xenopus oocytes assessed as potentiation of GABA-induced chloride current at 300 uM after 90 secs by two […] electrode voltage clamp assay; format: cell-based; procedure, shortened: as §1
Oocyte [6] = experiment: Activation of rat GABA alpha-1-beta-2-gamma-2 receptor expressed in xenopus oocytes assessed as potentiation of GABA-induced chloride current at 100 uM after 90 secs by two […] electrode voltage clamp assay in presence of 1 uM Diazepam; format: cell-based; procedure, shortened: as §1
[7] = Displacement of [3H]-flumazenil from GABAA receptor
Oocyte [8] = experiment: Activation of rat GABA alpha-1-beta-2-gamma-2 receptor expressed in xenopus oocytes assessed as potentiation of GABA-induced chloride current at 300 uM after 90 secs by two […] electrode voltage clamp assay relative to control in presence of flumazenil; format: cell-based; procedure, shortened: as §1

Row | SMILES | Activity (Oocyte [1]) [%] | Activity (Oocyte [2]) | Activity (Oocyte [3]) | EC50 [4] [µM] | Activity (Oocyte [5]) [%] | Activity (Oocyte [6]) [%] | IC50 [7] [µM] | Activity (Oocyte [8]) [%]
1 | CC(C)CNC(=O)/C=C/C=C/c1ccc2c(c1)OCO2 | -10 | inactive | – | – | – | – | – | –
2 | O=C(/C=C/C=C/c1ccc2c(c1)OCO2)N1CCCC1 | -29 | inactive | – | – | – | – | – | –
3 | O=C(CCCC/C=C/c1ccc2c(c1)OCO2)N1CCCCC1 | 32 | inactive | – | – | – | – | – | –
4 | O=C(/C=C/CCc1ccc2c(c1)OCO2)N1CCCCC1 [PIPERANINE] | 138 | inactive | Dose-dependent effect | 56 | 187 | – | – | –
5 | O=C(/C=C/C=C/c1ccc2c(c1)OCO2)N1CCCCC1 [PIPERINE] | 226 | inactive | Dose-dependent effect | 52 | 302 | 391 | 1200 | 334
